Xi reactivation: reactivates the inactive X chromosome in mouse fibroblasts | XiGFP mouse fibroblasts, % GFP-positive cells imaging, 3 d; cells co-treated with 5-aza-dC sensitizer; scaled so ellipticine positive control = 100% | activation, % at 7.58 µM | 360,000 compounds, 0.055% hits | AID 743238;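 active = mean normalized replicate activation at least 10% and every replicate at or above 10%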;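 note: 0% = median of on-plate neutral control wells and 100% = ellipticine 6 µM median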
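Material: SV40-immortalized XiGFP fibroblast cells, line 68-5-11 | Buffer or medium: DMEM containing 5-aza-dC | Dosing: One concentration, pinned | Times: 3 d treatment, 15 min room-temperature fixation | Controls: Ellipticine 6 µM positive control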
ARNT-TACC3 inh: disruptors of human ARNT/TACC3 interaction; AlphaScreen His-ARNT PAS-B/GST-TACC3 binding, luminescence; TACC3 fragment carries E629A point mutation; inhibition, % at 9.99 µM; 390,000 compounds, 0.66% hits;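 active = mean inhibition of replicates at least 50% and at least half of replicates each reaching 50%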;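 note: 0% = complete ARNT plus TACC3 wells and 100% = ARNT alone without TACC3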
sPLA2-III inh: Inhibits HGIII-sPLA2 liposome hydrolysis, primary screen; Q9NZ20; QFRET BODIPY PC-A2 liposome hydrolysis, fluorescence; inhibition, % at 12.2 µM; 370,000 compounds, 0.56% hits; AID 743126;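 active = inhibition above mean plus 3 SD of compounds lying within the high and low control bounds, cut at about 19% in these data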;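 note: 0% = median of test compound wells and 100% = no enzyme DMSO wells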
SR-BI HDL uptake: mouse SR-BI HDL lipid transfer inhibition. ldlA[mSR-BI] CHO cells, DiI-HDL uptake fluorescence, 3 h. Q61009. inhibition, % at 12.5 µM. 320,000 compounds, 0.96% hits;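 active = mean replicate inhibition of at least 70% and a set share of replicates each scoring 70 or more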;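 note: 0% = median of neutral control wells and 100% = median of positive control wells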
Target sequence (Q61009 whole entry, looked up): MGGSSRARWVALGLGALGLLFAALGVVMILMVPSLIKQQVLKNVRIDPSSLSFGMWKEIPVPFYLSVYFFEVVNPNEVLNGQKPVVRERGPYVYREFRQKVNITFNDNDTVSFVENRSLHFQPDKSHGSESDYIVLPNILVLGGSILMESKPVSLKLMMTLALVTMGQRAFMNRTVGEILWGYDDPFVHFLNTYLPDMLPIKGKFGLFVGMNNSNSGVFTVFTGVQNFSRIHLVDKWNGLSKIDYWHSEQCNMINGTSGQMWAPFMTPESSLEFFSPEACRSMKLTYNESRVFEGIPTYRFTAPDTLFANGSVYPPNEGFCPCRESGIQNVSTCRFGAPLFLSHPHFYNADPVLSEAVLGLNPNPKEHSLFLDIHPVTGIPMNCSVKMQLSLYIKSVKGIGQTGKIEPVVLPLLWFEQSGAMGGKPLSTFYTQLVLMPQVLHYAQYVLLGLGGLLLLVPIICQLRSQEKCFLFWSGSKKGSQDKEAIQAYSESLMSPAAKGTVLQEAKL
NSD2 inh: blocks human histone methyltransferase NSD2; O96028; NSD2 peptide methylation, AlphaScreen, 120 min; inhibition, % at 12.5 µM; 310,000 compounds, 0.54% hits; AID 743445; in the data active = inhibition above about 50%
SR-BI DiI-HDL act: enhances SR-BI lipid uptake from DiI-HDL. CHO ldlA[mSR-BI] cells, DiI-HDL uptake fluorescence, 3 h; 100 = double the neutral-control signal. activation, % at 12.5 µM. 320,000 compounds, 0.096% hits. AID 504775;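 active = mean replicate activation of at least 60% and every replicate at or above 60%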;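 note: 0% = median plate neutral-control signal and 100% = twice that signal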
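Test system: SR-BI-overexpressing, LDLR-lacking CHO cells. Measured by: DiI fluorescence, bottom read. Medium: Ham's F12 with 0.5% BSA, HEPES 25 mM, pH 7.4. Timing: 3 h uptake period with compound, 37 °C.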
ARNT Alpha ctr-1: interferes with AlphaScreen signal, flagging false ARNT-TACC3 hits | 1,200 compounds, 50% hits | shares compounds with ARNT-TACC3 inh | AC50, µM (top dose mostly 68 µM), without a hit: at the top dose activity change, negative = signal decrease | His-ARNT PASB-GST AlphaScreen artifact counter-screen, luminescence;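 active = every separate test run was called active for a drop in luminescence, with AC50 within twice the top valid dose, actives reach about 71 µM in these data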
ARNT Alpha ctr-2: AlphaScreen artifact flagged for ARNT-TACC3 inhibitors | shares compounds with ARNT-TACC3 inh | Dual-tagged His-ARNT PASB-GST AlphaScreen artifact counter-screen | AC50, µM | 45 compounds, 70% hits | AID 720564;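 active = luminescence drop, with half-maximal potency fitted within twice the sample's top valid dose, cut at about 70 µM in these data; inactive = the rest, including signal moving the wrong way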
An asterisk follows results filed as active; i = inactive; . = not tested or not shown; + = active, no number; [ ] = another dose, or the depositor's remark. Compounds with a hit are over-represented: about 2% of the library has one in this group of screens.

SMILES | Xi reactivation | ARNT-TACC3 inh | sPLA2-III inh | SR-BI HDL uptake | NSD2 inh | SR-BI DiI-HDL act | ARNT Alpha ctr-1 | others
Cc1ccc(/C=N/Nc2cn[nH]c(=O)n2)o1 | 0 | 57* | -5 | -1 | 2 | 1 | -11%
Cc1ccc(C2(C)NC(=O)N(CC(=O)Nc3nc(-c4ccccn4)cs3)C2=O)cc1 (configuration not stated) | 0 | 54* | -4 | 25 | . | -25 | 33µM*
O=C(N/N=C1/CCS(=O)(=O)c2ccc(F)cc21)c1ccccn1 | 0 | 52* | 1 | -12 | 4 | 12 | -5%
COc1ccc(-c2oc3cc(O)c(OC)c(O)c3c(=O)c2OC)cc1O | 1 | 56* | 11 | -4 | 1 | 4 | -37%
CN(C)C(=O)C[C@@H]1C[C@@H]2c3cc(NC(=O)NC4CCCC4)ccc3O[C@@H]2[C@@H](CO)O1 | 0 | -5 | . | . | . | . | .
CO[C@H]1CN(C)C(=O)c2ccc(NC(=O)Nc3cc(F)ccc3F)cc2OC[C@@H](C)N(C)C[C@@H]1C | -1 | 7 | . | . | . | . | .
COc1cc(/C=N/NC(=O)c2cncc(Br)c2)cc([N+](=O)[O-])c1O | 0 | 58* | 10 | 120* | 5 | -120 | 36µM*
O=C(C[C@H]1C=C[C@@H](NC(=O)C2CC2)[C@H](CO)O1)Nc1ccccc1 | 0 | -2 | . | . | . | . | .
c1ccc(-c2nnc(-c3ccccn3)nc2NCC2CC2)cc1 | . | . | . | . | . | . | 1µM*
Cc1noc(C)c1S(=O)(=O)Nc1ccc2c(c1)C(=O)N([C@H](C)CO)C[C@H](C)[C@H](CN(C)S(=O)(=O)c1c(C)noc1C)OCCCC[C@@H](C)O2 | 0 | -6 | . | . | . | . | .
Cc1ccsc1C(=O)OCC(=O)Nc1nnc(-c2ccccc2)o1 | 0 | 57* | 4 | 16 | -2 | -16 | 64µM*
Cc1ccc(-c2nc(C)sc2CC(=O)NCc2ccco2)cc1 | . | + | -4 | 49 | 2 | -49 | -12%
O=C(NC[C@H]1[C@@H](c2ccccc2)[C@@H](CO)N1Cc1ccccn1)C1CCC1 | 0 | 56* | . | . | . | . | 70µM*
O=C(N[C@H]1CC[C@H](CCn2cc(-c3ccccn3)nn2)O[C@@H]1CO)c1ccccc1 | 0 | 74* | . | . | . | . | 34µM*
NNC(=O)CS(=O)(=O)CS(=O)(=O)CC(=O)NN | 0 | -5 | -14 | -4 | -1 | 4 | .
Cc1ccc(NC(=S)N=Nc2c(O)[nH]c3ccccc23)cc1 | 0 | -5 | 14 | 3 | -15 | -3 | .
c1ccc(-c2nnc(-c3ccccn3)nc2NCCN2CCOCC2)cc1 | . | . | . | . | . | . | 0.83µM*
C[C@H]1CN([C@@H](C)CO)C(=O)c2cc(NC(=O)Nc3ccc(C(F)(F)F)cc3)ccc2O[C@@H]1CN(C)C(=O)Nc1ccccc1 | -1 | 1 | . | . | . | . | .
CC1CCN(S(=O)(=O)c2ccc(C(=O)Nc3nnc(-c4ccco4)o3)cc2)CC1 | 0 | 31 | -2 | 1 | -3 | . | . | ARNT Alpha ctr-2=>136
Cc1cc(=O)[nH]c(SCC(=O)/C=C2\N(C)c3ccccc3C2(C)C)n1 | . | -4 | -10 | -19 | 3 | 19 | .
CSc1ccc(-c2nnc(NC(=O)c3ccc(S(=O)(=O)N4CCC(C)CC4)cc3)o2)cc1 | . | . | . | . | . | . | . | ARNT Alpha ctr-2=59*
O=S(=O)(c1ccccc1)N1C[C@H]2[C@@H](c3ccccc31)[C@@H](CO)N2Cc1ccccn1 | 0 | 27* | . | . | . | . | -31%[42 µM]
O=C(COC(=O)c1cncc(Br)c1)Nc1nnc(-c2ccccc2)o1 | 0 | -3 | -2 | -22 | -2 | 22 | .
O=S1(=O)N=C(N/N=C/c2ccccn2)c2ccccc21 | 0 | 59* | 9 | -37 | -10 | 37 | 24µM*
C/C(=N\NC(=O)C(C)Oc1ccc([N+](=O)[O-])cc1)c1ccccn1 (configuration not stated) | . | 54* | -2 | -42 | 5 | 42 | 34µM*
SMILES | Xi reactivation | ARNT-TACC3 inh | sPLA2-III inh | SR-BI HDL uptake | NSD2 inh | SR-BI DiI-HDL act | ARNT Alpha ctr-1 | others
COc1ccccc1CNC(=O)CSc1ccc(-c2ccccn2)nn1 | 0 | 73* | 0 | . | -15 | . | 59µM*
CC(=O)N1CCOc2ccc(S(=O)(=O)Nc3ncccc3C)cc21 | 0 | -7 | 10 | -1 | -2 | 1 | .
CCOC(=O)CNc1c(-c2ccccc2)nc2ccc(Cl)cn12 | . | 14 | 6 | 1 | 0 | . | .
CC(C)Cc1nnc(NC(=O)c2cccc(S(=O)(=O)N3CCOCC3)c2)s1 | 0 | . | 1 | 57 | -1 | -57 | . | ARNT Alpha ctr-2=i
Cc1ccc(S(=O)(=O)CCC(=O)Nc2nc(-c3ccccn3)cs2)cc1 | 0 | 80* | -8 | -1 | 5 | 1 | 71µM*
Nc1ccc2nn(-c3ccccc3)nc2c1 | 0 | 10 | -1 | 49 | -4 | -49 | .
CC(=O)/C(N=Nc1c(C)n(C)n(-c2ccccc2)c1=O)=C(\C)O | 0 | 35 | 1 | -5 | -7 | 5 | .
COCCn1c(C)cc(C(=O)COC(=O)c2ccc([N+](=O)[O-])o2)c1C | 0 | 52* | 1 | 27 | 15 | -27 | -16%
CCOC(=O)c1cnc(Nc2nc3ccccc3o2)nc1CN1CCN(C)CC1 | . | 55* | -16 | 11 | . | -11 | 41µM*
COc1ccc(CCNC(=O)CSc2nnc3ccc(-c4ccccn4)nn23)cc1 | 0 | 48* | 2 | -10 | 1 | 10 | 68µM*
CC(=O)NC(=S)Nc1ccccc1N1CCN(C(=O)c2ccccc2)CC1 | 0 | 9 | -2 | 68 | -3 | -68 | .
c1ccc(-c2nnc(-c3ccccn3)nc2NCC2CCCCC2)cc1 | . | . | . | . | . | . | 3.1µM*
CN1CCN(CCCNC(=O)c2ccc3c(c2)N(Cc2ccc(F)cc2)CCS3)CC1 | 0 | 8 | -16 | 29 | 20 | -29 | .
N#C[C@@H]1[C@@H](c2ccccc2C2=CCCCC2)[C@H](CO)N1C(=O)NC1CCCC1 | 0 | . | . | . | . | . | .
C[C@@H]1CCCCO[C@H](CN(C)Cc2ccc(Cl)c(Cl)c2)[C@H](C)CN([C@@H](C)CO)C(=O)c2cc(NC(=O)Nc3ccc(F)cc3)ccc2O1 | 0 | 15 | -17 | . | . | . | .
CC1(C(=O)NS(=O)(=O)c2ccc(C#N)cc2)CCN1C(=O)C1(c2ccc(Cl)cc2)CCC1 (configuration not stated) | 0 | . | -3 | . | 0 | . | .
Cc1ccsc1C(=O)Nc1nnc(-c2ccco2)o1 | . | 54* | -3 | 2 | -2 | -2 | 48µM*
O=C(N/N=C/c1ccccc1O)C1SCCCS1 | 0 | 56* | -5 | 15 | -15 | -15 | -28%
Clc1ccc(OCc2nc3ccccc3[nH]2)cc1 | 0 | 3 | 0 | 17 | -5 | -17 | .
Cn1ccnc1-c1nc2ccccc2[nH]c1=O | . | 71* | -1 | -12 | -4 | 12 | -12%
COc1cc(/C=N/Nc2ccc([N+](=O)[O-])cn2)cc(OC)c1O | 0 | . | 6 | 33 | 0 | -33 | .
Cc1cc(C)c(S(=O)(=O)N2CCOC2CNC(=O)C(=O)NCCCn2ccnc2)c(C)c1 (configuration not stated) | 0 | 63* | 7 | . | . | . | 42µM*
